Tests used:
Plasmodium falciparum [1] = experiment: In vitro antimalarial activity against Plasmodium falciparum K1 by [3H]hypoxanthine uptake; type: functional, organism-based
Plasmodium falciparum [2] = experiment: In vitro antimalarial activity against Plasmodium falciparum HB3 by [3H]hypoxanthine uptake; type: functional, organism-based
Jurkat = experiment: Inhibitory concentration against Jurkat cells; type: functional, cell-based; conditions: Homo sapiens
Summary of the method: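 Jurkat cells were grown in RPMI-1640 with 10% v/v FBS and 1% v/v L-glutamine at 37 °C under humidified 5% CO2, kept below 1 × 10⁶ cells/mL, with viability above 95%. Cells were plated at 1 × 10⁵/well and exposed to 10⁻¹⁰–10⁻⁴ M drug for 72 h, with final DMSO below 0.5% v/v. [³H]-thymidine (0.5 μCi/well) was added at 48 h for the final 24 h, and incorporation was read by β-scintillation counting.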

HL-60 = experiment: Inhibitory concentration against HL60 cells; type: functional, cell-based; conditions: Homo sapiens
Summary of the method: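 HL60 (2.5 × 10⁴/well) or Jurkat (1 × 10⁵/well) in RPMI-1640 with 10% FBS and 1% L-glutamine, 5% CO2, 37 °C. Exposed to 10⁻¹⁰–10⁻⁴ M for 72 h, final DMSO below 0.5% v/v. [3H]-thymidine (0.5 μCi) added for the final 24 h. Incorporation counted by β-scintillation.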

Compound: COP(=O)(OC)OCC[C@H]1O[C@@H]2O[C@]3(C)CC[C@H]4[C@H](C)CC[C@@H]([C@H]1C)[C@@]24OO3
- IC50 (Plasmodium falciparum [1]): 2.2 nM

Compound: C[C@H]1[C@@H](CCOC(=O)c2ccc(C(=O)OCC[C@H]3O[C@@H]4O[C@]5(C)CC[C@H]6[C@H](C)CC[C@@H]([C@H]3C)[C@@]46OO5)cc2)O[C@@H]2O[C@]3(C)CC[C@H]4[C@H](C)CC[C@@H]1[C@@]24OO3
- IC50 (Plasmodium falciparum [1]): 4.6 nM

Compound: C[C@H]1[C@@H](CCOCc2ccc(COCC[C@H]3O[C@@H]4O[C@]5(C)CC[C@H]6[C@H](C)CC[C@@H]([C@H]3C)[C@@]46OO5)cc2)O[C@@H]2O[C@]3(C)CC[C@H]4[C@H](C)CC[C@@H]1[C@@]24OO3
- IC50 (Plasmodium falciparum [1]): 2.4 nM

Compound: C[C@H]1[C@@H](CCOC(=O)c2cccc(C(=O)OCC[C@H]3O[C@@H]4O[C@]5(C)CC[C@H]6[C@H](C)CC[C@@H]([C@H]3C)[C@@]46OO5)c2)O[C@@H]2O[C@]3(C)CC[C@H]4[C@H](C)CC[C@@H]1[C@@]24OO3
- IC50 (Plasmodium falciparum [1]): 42.2 nM

Compound: C[C@H]1[C@@H](CCOP(=O)(Oc2ccccc2)Oc2ccccc2)O[C@@H]2O[C@]3(C)CC[C@H]4[C@H](C)CC[C@@H]1[C@@]24OO3
- IC50 (Plasmodium falciparum [1]): 3.1 nM

Compound: C[C@H]1[C@@H](CCOC(=O)c2ccccc2C(=O)OCC[C@H]2O[C@@H]3O[C@]4(C)CC[C@H]5[C@H](C)CC[C@@H]([C@H]2C)[C@@]35OO4)O[C@@H]2O[C@]3(C)CC[C@H]4[C@H](C)CC[C@@H]1[C@@]24OO3
- IC50 (Plasmodium falciparum [2]): 1.6 nM
- IC50 (Plasmodium falciparum [1]): 2.6 nM

Compound: C[C@H]1[C@@H](CCOCc2ccccc2COCC[C@H]2O[C@@H]3O[C@]4(C)CC[C@H]5[C@H](C)CC[C@@H]([C@H]2C)[C@@]35OO4)O[C@@H]2O[C@]3(C)CC[C@H]4[C@H](C)CC[C@@H]1[C@@]24OO3
- IC50 (Plasmodium falciparum [2]): 1.3 nM
- IC50 (Plasmodium falciparum [1]): 2.9 nM

Compound: C[C@H]1[C@@H](CCOCc2cccc(COCC[C@H]3O[C@@H]4O[C@]5(C)CC[C@H]6[C@H](C)CC[C@@H]([C@H]3C)[C@@]46OO5)c2)O[C@@H]2OC3(C)CC[C@H]4[C@H](C)CC[C@@H]1[C@@]24OO3 (single isomer, unassigned)
- IC50 (Plasmodium falciparum [2]): 2.1 nM
- IC50 (Plasmodium falciparum [1]): 2.7 nM

Compound: C[C@H]1[C@@H](CCOC(=O)CCCC(=O)OCC[C@H]2O[C@@H]3OC4(C)CC[C@H]5[C@H](C)CC[C@@H]([C@H]2C)[C@@]35OO4)O[C@@H]2OC3(C)CC[C@H]4[C@H](C)CC[C@@H]1[C@@]24OO3 (single isomer, unassigned)
- IC50 (Plasmodium falciparum [2]): 1.1 nM
- IC50 (Plasmodium falciparum [1]): 2.4 nM

Compound: C[C@H]1[C@@H](CCOC(=O)CCC(=O)OCC[C@H]2O[C@@H]3OC4(C)CC[C@H]5[C@H](C)CC[C@@H]([C@H]2C)[C@@]35OO4)O[C@@H]2OC3(C)CC[C@H]4[C@H](C)CC[C@@H]1[C@@]24OO3 (single isomer, unassigned)
- IC50 (Plasmodium falciparum [2]): 1.4 nM
- IC50 (Plasmodium falciparum [1]): 1.8 nM

Compound: C[C@@H]1CC[C@H]2[C@@H](C)C(=O)O[C@@H]3O[C@@]4(C)CC[C@@H]1[C@]32OO4 [ARTEMISININ]
- IC50 (Plasmodium falciparum [1]): 12.3 nM

Compound: CC(=O)C1C(=O)C=C(C)OC1=O (stereo not given) [DEHYDROACETIC ACID]
- IC50 (Jurkat): 101000 nM
- IC50 (HL-60): 1210 nM

Compound: COc1cccc2c1C(=O)c1c(O)c3c(c(O)c1C2=O)C[C@@](O)(C(=O)CO)C[C@@H]3O[C@H]1C[C@H](N)[C@H](O)[C@H](C)O1 [DOXORUBICIN]
- IC50 (Jurkat): 1700 nM
- IC50 (HL-60): 510 nM

From ChEMBL document CHEMBL1149086, “Antimalarial and antitumor evaluation of novel C-10 non-acetal dimers of 10beta-(2-hydroxyethyl)deoxoartemisinin” (J Med Chem, 2004)
